Key:
[1] = target: T1, Neutrophil elastase (Homo sapiens) (UniProt P08246); test: Inhibition of Human Leukocyte Elastase, activity is expressed as biomolecular rate constant
T1 sequence (whole entry): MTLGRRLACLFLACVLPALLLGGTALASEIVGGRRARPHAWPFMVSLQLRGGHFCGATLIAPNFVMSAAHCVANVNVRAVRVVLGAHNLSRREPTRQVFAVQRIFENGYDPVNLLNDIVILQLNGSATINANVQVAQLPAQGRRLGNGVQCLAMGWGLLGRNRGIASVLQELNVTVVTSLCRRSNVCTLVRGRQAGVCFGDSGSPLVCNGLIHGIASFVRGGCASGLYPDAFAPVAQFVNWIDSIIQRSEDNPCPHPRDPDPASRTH
Method in brief: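 Spectrophotometric assay at 25 °C with continuous monitoring of p-nitroaniline release at 410 nm from succinyl-Ala-Ala-Pro-Ala-p-nitroanilide. Activity given as the bimolecular rate constant kobs/[I] in M-1 s-1 (±SE).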

[2] = target: T1, Neutrophil elastase (Homo sapiens); test: Inhibition of Human Leukocyte Elastase induced lung hemorrhage in hamsters expressed as % inhibition (mean of 4 animals); format: functional; parameters: concentration or dose not given beside the values; conditions: concentration not given here
Method in brief: (§1)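 Hamster lung hemorrhage model: inhibitor given orally at 30 mg/kg (some at 50 mg/kg) 30 min before instillation of HLE into the lung. Hemorrhage measured 3 h after instillation as hemoglobin content of lung lavage fluid, read spectrophotometrically. Reported as % inhibition, mean of four animals (±SD).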

Cricetinae gen. sp. = test: Inhibition of Human Leukocyte Elastase induced Lung Hemorrhage in Hamsters expressed as % inhibition (mean of 4 animals); format: functional, Cricetulus griseus; method in brief: as §1

CCC1(CC)C(=O)N(C(=O)NCc2ccccc2)C1Oc1ccc([S+](C)[O-])cc1 (centres undefined)
k obs / 1 [1]: 4200 M⁻¹ s⁻¹

CCC1(CC)C(=O)N(C(=O)NCc2ccccc2)C1Oc1cccc(NC(C)=O)c1 (centres undefined)
k obs / 1 [1]: 1700 M⁻¹ s⁻¹

CCC1(CC)C(=O)N(C(=O)NCc2ccccc2)C1N1C=NC=CN1 (centres undefined)
k obs / 1 [1]: 246 M⁻¹ s⁻¹ | inhibition [2]: 72%

CCC1(CC)C(=O)N(C(=O)NCc2ccccc2)C1Oc1ccc(NC(=O)CCC(=O)O)cc1 (centres undefined)
k obs / 1 [1]: 2330 M⁻¹ s⁻¹ | inhibition [2]: -3%

CCC1(CC)C(=O)N(C(=O)NCc2ccccc2)C1Oc1ccc(S(C)(=O)=O)cc1 (centres undefined)
k obs / 1 [1]: 4500 M⁻¹ s⁻¹ | inhibition [2]: 16%

CCC1(CC)C(=O)N(C(=O)NCc2ccccc2)C1OCc1ccc(C(=O)O)cc1 (centres undefined)
k obs / 1 [1]: 54 M⁻¹ s⁻¹

CCC1(CC)C(=O)N(C(=O)NCc2ccccc2)C1Oc1ccc(CC(N)C(=O)O)cc1 (centres undefined)
k obs / 1 [1]: 2540 M⁻¹ s⁻¹

CCC1(CC)C(=O)N(C(=O)NCc2ccccc2)C1N1N=CC=CN1Cc1ccccc1 (centres undefined)
k obs / 1 [1]: 650 M⁻¹ s⁻¹

CCC1(CC)C(=O)N(C(=O)NCc2ccccc2)C1Oc1ccccc1NC(=O)CCC(=O)O (centres undefined)
k obs / 1 [1]: 70 M⁻¹ s⁻¹

CCC1(CC)C(=O)N(C(=O)NCc2ccccc2)C1Oc1ccc(C(O)C(=O)O)cc1 (centres undefined)
k obs / 1 [1]: 2100 M⁻¹ s⁻¹ | inhibition [2]: 36%

CCC1(CC)C(=O)N(C(=O)NCc2ccccc2)C1Oc1ccc2cc(C(=O)O)ccc2c1 (centres undefined)
k obs / 1 [1]: 5600 M⁻¹ s⁻¹ | inhibition [2]: 28%

CCC1(CC)C(=O)N(C(=O)NCc2ccccc2)C1Oc1ccccc1[N+](=O)[O-] (centres undefined)
k obs / 1 [1]: 890 M⁻¹ s⁻¹

CCC1(CC)C(=O)N(C(=O)NCc2ccccc2)C1Oc1ccc(/C=C/C(=O)O)cc1 (centres undefined)
k obs / 1 [1]: 1600 M⁻¹ s⁻¹ | inhibition [2]: 61%

CCC1(CC)C(=O)N(C(=O)NCc2ccccc2)C1n1ccccc1=O (centres undefined)
k obs / 1 [1]: 360 M⁻¹ s⁻¹ | inhibition [2]: 29%

CCC1(CC)C(=O)N(C(=O)NCc2ccccc2)C1Oc1c(C)cc(C(=O)O)cc1C (centres undefined)
k obs / 1 [1]: 750 M⁻¹ s⁻¹

CCC1(CC)C(=O)N(C(=O)NCc2ccccc2)C1Oc1ccc(C(=O)O)c2ccccc12 (centres undefined)
k obs / 1 [1]: 2000 M⁻¹ s⁻¹ | inhibition [2]: 15%

CCC1(CC)C(=O)N(C(=O)NCc2ccccc2)C1Oc1ccccc1CC(=O)O (centres undefined)
k obs / 1 [1]: 44 M⁻¹ s⁻¹ | inhibition [2]: 45%

CCC1(CC)C(=O)N(C(=O)NCc2ccccc2)C1Sc1cccnc1 (centres undefined)
k obs / 1 [1]: 250 M⁻¹ s⁻¹ | inhibition [2]: -5%

CCC1(CC)C(=O)N(C(=O)NCc2ccccc2)C1Oc1ccc(NC(C)=O)cc1 (centres undefined)
k obs / 1 [1]: 3500 M⁻¹ s⁻¹

CCC1(CC)C(=O)N(C(=O)NCc2ccccc2)C1Oc1ccc(C(=O)O)c(C(=O)O)c1 (centres undefined)
k obs / 1 [1]: 570 M⁻¹ s⁻¹

CCC1(CC)C(=O)N(C(=O)NCc2ccccc2)C1Oc1ccc(SC)cc1 (centres undefined)
k obs / 1 [1]: 3500 M⁻¹ s⁻¹ | inhibition [2]: 2%

CCC1(CC)C(=O)N(C(=O)NCc2ccccc2)C1OCC(O)CO (centres undefined)
k obs / 1 [1]: 800 M⁻¹ s⁻¹ | inhibition [2]: 46%

CCC1(CC)C(=O)N(C(=O)NCc2ccccc2)C1Oc1ccc([N+](=O)[O-])cc1 (centres undefined)
k obs / 1 [1]: 6800 M⁻¹ s⁻¹

CCC1(CC)C(=O)N(C(=O)NCc2ccccc2)C1Oc1cccc(C(=O)O)c1 (centres undefined)
k obs / 1 [1]: 1800 M⁻¹ s⁻¹ | inhibition [2]: 33%

CCC1(CC)C(=O)N(C(=O)NCc2ccccc2)C1Oc1cccc([N+](=O)[O-])c1 (centres undefined)
k obs / 1 [1]: 4800 M⁻¹ s⁻¹

CCC1(CC)C(=O)N(C(=O)NCc2ccccc2)C1Oc1ccc(C(=O)NS(=O)(=O)c2ccc(Cl)cc2)cc1 (centres undefined)
k obs / 1 [1]: 6900 M⁻¹ s⁻¹ | inhibition [2]: 11%

CCC1(CC)C(=O)N(C(=O)NCc2ccccc2)C1Oc1ccc(C(=O)O)cc1 (centres undefined)
inhibition [2]: 68%

CCC1(CC)C(=O)N(C(=O)NCc2ccccc2)C1Oc1ccc(C(=O)N2CCC[C@@H]2C(=O)O)cc1 (some centres undefined)
k obs / 1 [1]: 2900 M⁻¹ s⁻¹

CCC1(CC)C(=O)N(C(=O)NCc2ccccc2)C1Oc1cccc(NC(=O)CCC(=O)O)c1 (centres undefined)
k obs / 1 [1]: 2700 M⁻¹ s⁻¹

CCC1(CC)C(=O)N(C(=O)NCc2ccccc2)C1Oc1ccc(CC(NC(=O)c2ccccc2)C(=O)O)cc1 (centres undefined)
k obs / 1 [1]: 5110 M⁻¹ s⁻¹

CCC1(CC)C(=O)N(C(=O)NCc2ccccc2)C1Oc1ccc(CN(C)C)cc1 (centres undefined)
k obs / 1 [1]: 1600 M⁻¹ s⁻¹ | inhibition [2]: 0%

CCC1(CC)C(=O)N(C(=O)NCc2ccccc2)C1Oc1ccc(C[N+](C)(C)C)cc1 (centres undefined)
k obs / 1 [1]: 2430 M⁻¹ s⁻¹ | inhibition [2]: 4%

CCC1(CC)C(=O)N(C(=O)NCc2ccccc2)C1Oc1ccccc1NC(C)=O (centres undefined)
k obs / 1 [1]: 270 M⁻¹ s⁻¹ | inhibition [2]: 24%

CCC1(CC)C(=O)N(C(=O)NCc2ccccc2)C1Oc1cc(C)c(C(=O)O)c(C)c1 (centres undefined)
k obs / 1 [1]: 24 M⁻¹ s⁻¹

CCC1(CC)C(=O)N(C(=O)NCc2ccccc2)C1Oc1ccc(CC(NC(=O)CCC(=O)O)C(=O)O)cc1 (centres undefined)
k obs / 1 [1]: 900 M⁻¹ s⁻¹ | inhibition [2]: 7%

CCC1(CC)C(=O)N(C(=O)NCc2ccccc2)C1Sc1nnnn1C (centres undefined)
Inhibition (Cricetinae gen. sp.): 26% | k obs / 1 [1]: 3760 M⁻¹ s⁻¹

CCC1(CC)C(=O)N(C(=O)NCc2ccccc2)C1Oc1cccc(CC(=O)O)c1 (centres undefined)
k obs / 1 [1]: 1200 M⁻¹ s⁻¹ | inhibition [2]: 67%

CCC1(CC)C(=O)N(C(=O)NCc2ccccc2)C1n1ccnc1 (centres undefined)
k obs / 1 [1]: 200 M⁻¹ s⁻¹ | inhibition [2]: 55%

CCC1(CC)C(=O)N(C(=O)NCc2ccccc2)C1Oc1ccc(C(=O)CCC(=O)O)cc1 (centres undefined)
k obs / 1 [1]: 5000 M⁻¹ s⁻¹ | inhibition [2]: 85%

CCC1(CC)C(=O)N(C(=O)NCc2ccccc2)C1Oc1ccccc1 (centres undefined)
k obs / 1 [1]: 1900 M⁻¹ s⁻¹

CCC1(CC)C(=O)N(C(=O)NCc2ccccc2)C1Oc1ccc(CCC(=O)O)cc1 (centres undefined)
k obs / 1 [1]: 2440 M⁻¹ s⁻¹ | inhibition [2]: 60%

CCC1(CC)C(=O)N(C(=O)NCc2ccccc2)C1OCC(=O)O (centres undefined)
k obs / 1 [1]: 160 M⁻¹ s⁻¹ | inhibition [2]: 6%

CCC1(CC)C(=O)N(C(=O)NCc2ccccc2)C1C(=O)c1ccccc1 (centres undefined)
k obs / 1 [1]: 22 M⁻¹ s⁻¹

CCC1(CC)C(=O)N(C(=O)NCc2ccccc2)C1Oc1cccnc1 (centres undefined)
k obs / 1 [1]: 1620 M⁻¹ s⁻¹ | inhibition [2]: 46%
